The source made the active and inactive calls. No cut-off for these calls is given here.
How the values were obtained:
Huh-7 = assay: Antiproliferative activity against human Huh-7 cells after 48 hrs by MTT assay; format: functional, cell-based; conditions: Huh-7, 48 h
In short: (§1)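 Cells seeded at 5.0×10^3 per well, pre-incubated 12 h at 37 °C, 5% CO2, then exposed to compounds for 48 h; DMSO-only control. MTT (2.5 mg/mL) added for 4 h, formazan dissolved in DMSO, absorbance at 570 nm. Each dose tested in triplicate; IC50 from percentage survival relative to negative control.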

A549 = assay: Antiproliferative activity against human A549 cells after 48 hrs by MTT assay; format: functional, cell-based; conditions: A549, 48 h; in short: as §1
Quadruplex DNA [1] = assay: Binding affinity to 5'-biotin labeled c-myc promoter G-quadruplex DNA Pu27 (unknown origin) by surface plasmon resonance method; format: nucleic-acid assay
In short: (§2)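 SPR: 5'-biotin DNA diluted to 1 μM and captured (1000 RU) on a sensor chip, with a blank cell as reference. Running buffers: Py33 in 20 mM MES pH 5.8, 100 mM KCl, 0.05% Tween-20; Pu27 and duplex in 50 mM Tris-HCl pH 7.4, 100 mM KCl. Six ligand concentrations serially diluted from DMSO stock. Association 260 s, dissociation 300 s at 25 °C; NaOH regeneration; blank sensorgrams subtracted.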

SiHa = assay: Antiproliferative activity against human SiHa cells after 48 hrs by MTT assay; format: functional, cell-based; in short: as §1
U2OS = assay: Antiproliferative activity against human U2OS cells after 48 hrs by MTT assay; format: functional, cell-based; in short: as §1
A-375 = assay: Antiproliferative activity against human A-375 cells after 48 hrs by MTT assay; format: functional, cell-based; conditions: A-375, 48 h; in short: as §1
Quadruplex DNA [2] = assay: Stabilization of 5'-FAM/3'-TAMRA labeled c-myc promoter G-quadruplex DNA FPu22T (unknown origin) assessed as change in melting temperature at 1 uM by FRET assay (reference value: 66.5 degreeC); format: nucleic-acid assay
In short: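 FRET melting of dual FAM/TAMRA-labelled FPu22T annealed in 10 mM Tris-HCl pH 7.4 with KCl. Final 0.2 µM DNA with or without ligand. Excitation 470 nm, emission 530 nm, read every 1 °C over 37–99 °C on a real-time PCR cycler. ΔTm = Tm(DNA+ligand) − Tm(DNA).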

ssDNA = assay: Binding affinity to 5'-biotin labeled single-stranded DNA Py33 (unknown origin) by surface plasmon resonance method; format: nucleic-acid assay
[3] = Stabilization of 5'-FAM/3'-TAMRA labeled hairpin DNA F10T (unknown origin) assessed as change in melting temperature at 1 uM by FRET assay (reference value: 59.1 degreeC)
HCT-116 = assay: Antiproliferative activity against human HCT-116 cells after 48 hrs by MTT assay; format: functional, cell-based; conditions: HCT-116, 48 h; in short: as §1
[4] = Binding affinity to 5'-biotin labeled c-myc promoter i-motif DNA Py33 (unknown origin) by surface plasmon resonance method; in short: as §2
HeLa = assay: Antiproliferative activity against human Hela cells after 48 hrs by MTT assay; format: functional, cell-based; in short: as §1
[5] = Stabilization of 5'-FAM/3'-TAMRA labeled c-myc promoter i-motif DNA FPy33T (unknown origin) assessed as change in melting temperature at 1 uM by FRET assay (reference value: 53.2 degreeC)
In short: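 FRET melting of dual FAM/TAMRA-labelled FPy33T annealed in 1× BPES (30 mM potassium phosphate, 1 mM EDTA, 100 mM KCl), pH 5.5. Final 0.2 µM DNA with or without ligand. Excitation 470 nm, emission 530 nm, read every 1 °C over 37–99 °C. ΔTm taken against DNA alone.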

dsDNA = assay: Binding affinity to 5'-biotin labeled duplex DNA (unknown origin) by surface plasmon resonance method; format: nucleic-acid assay; in short: as §2
Quadruplex DNA [6] = assay: Stabilization of c-myc promoter G-quadruplex DNA Pu27 (unknown origin) in pH 7.4 Tris-HCl buffer by CD spectroscopy; format: nucleic-acid assay
In short: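 Pu27 at 1 µM in 10 mM Tris-HCl pH 7.4, with or without ligand. Annealed at 95 °C for 5 min, cooled to room temperature, stored at 4 °C overnight. CD spectra taken in a 4 mm cuvette over 230–350 nm, three scans averaged, smoothed and buffer-baseline corrected.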

[7] = Stabilization of c-myc promoter i-motif DNA Py33 (unknown origin) assessed as decrease in positive peak intensity at pH 5.5 measured at 288 nanometer by CD spectroscopy
In short: (§3)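 Py33 at 1 µM in 1× BPES pH 5.5 (pH 6.8 random-coil reference), with or without ligand. Annealed at 95 °C for 5 min, cooled, kept at 4 °C overnight. CD spectra in a 4 mm cuvette over 230–350 nm, three scans averaged, buffer-corrected; peaks followed at 288 and 260 nm.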

[8] = Stabilization of c-myc promoter i-motif DNA Py33 (unknown origin) assessed as decrease in negative peak intensity at pH 5.5 measured at 260 nanometer by CD spectroscopy; in short: as §3
[9] = Stabilization of c-myc promoter i-motif DNA Py33 (unknown origin) assessed as reduction in appearance of random coil confirmation at pH 5.5 by CD spectroscopy; in short: as §3
[10] = Drug uptake in human SiHa cells; format: ADME, cell-based

Row | SMILES | IC50 (Huh-7) | IC50 (A549) | Kd (Quadruplex DNA [1]) | IC50 (SiHa) | IC50 (U2OS) | IC50 (A-375) | ΔTm (Quadruplex DNA [2]) | Kd (ssDNA) | ΔTm [3] | IC50 (HCT-116) | Kd [4] | IC50 (HeLa) | ΔTm [5] | Kd (dsDNA) | Activity (Quadruplex DNA [6]) | Activity [7] | Activity [8] | Activity [9] | Drug uptake [10]
1 | Cc1ccc2nc3ccc(C)cc3c(NCCCCNc3c4cc(C)ccc4nc4ccc(C)cc34)c2c1 | 2680 nM | 470 nM | 2900 nM | 3700 nM | 550 nM | 1920 nM | 10.4 °C | 6800 nM | 0.8 °C | 2060 nM | 16000 nM | 1470 nM | 9.1 °C | – | – | – | – | – | –
2 | COC(=O)c1ccc2nc3ccc(C)cc3c(NCCOCCOCCNc3c4cc(C)ccc4nc4ccc(C(=O)OC)cc34)c2c1 | – | – | 1400 nM | – | – | – | 14.3 °C | 2900 nM | 2.5 °C | – | 10300 nM | – | 1 °C | 12500 nM | Active | – | – | – | –
3 | Cc1ccc2nc3ccc(C)cc3c(NCCCCCCNc3c4cc(C)ccc4nc4ccc(C)cc34)c2c1 | – | – | 1100 nM | – | – | – | 16.8 °C | 4700 nM | 2.7 °C | – | 12400 nM | – | 10.1 °C | – | – | – | – | – | –
4 | c1ccc2c(NCCOCCOCCNc3c4ccccc4nc4ccccc34)c3ccccc3nc2c1 | 870 nM | 1140 nM | 9300 nM | 2260 nM | 330 nM | 220 nM | 10.6 °C | – | 3.4 °C | 510 nM | 16000 nM | 240 nM | 0.1 °C | 5800 nM | Active | – | – | – | –
5 | COC(=O)c1ccc2nc3ccc(C)cc3c(NCCCNCCNCCCNc3c4cc(C)ccc4nc4ccc(C(=O)OC)cc34)c2c1 | – | – | 2900 nM | – | – | – | 8.6 °C | – | 4.8 °C | – | 3800 nM | – | 2 °C | 11800 nM | – | – | – | – | –
6 | Cc1ccc2nc3ccc(C(=O)NCCCN(C)C)cc3c(NCCOCCOCCNc3c4cc(C)ccc4nc4ccc(C(=O)NCCCN(C)C)cc34)c2c1 | – | – | 3700 nM | – | – | – | 8.3 °C | – | 2.2 °C | – | 8500 nM | – | 27.4 °C | 17400 nM | – | Active | Active | Active | Not Active
7 | c1ccc2c(NCCCCCCCNc3c4ccccc4nc4ccccc34)c3ccccc3nc2c1 | – | – | 11600 nM | – | – | – | 8.8 °C | 14700 nM | 9.3 °C | – | – | – | 0.6 °C | 7400 nM | – | – | – | – | –
8 | CN(CCCNc1c2ccccc2nc2ccccc12)CCCNc1c2ccccc2nc2ccccc12 | 800 nM | 350 nM | 18300 nM | 2510 nM | 130 nM | 120 nM | 7.7 °C | – | 10.8 °C | 190 nM | 9100 nM | 340 nM | 7.3 °C | 8100 nM | – | – | – | – | –
9 | Cc1ccc2nc3ccc(C)cc3c(NCCCNc3c4cc(C)ccc4nc4ccc(C)cc34)c2c1 | 6200 nM | 1710 nM | 9200 nM | 3820 nM | 2940 nM | 2480 nM | 14.1 °C | – | 0.7 °C | 6250 nM | – | 1360 nM | 2.4 °C | 35400 nM | – | – | – | – | –
10 | Cc1ccc2nc3ccccc3c(NCCCCCCCNc3c4ccccc4nc4ccc(C)cc34)c2c1 | – | – | 10300 nM | – | – | – | 15.3 °C | – | 3.6 °C | – | – | – | 3.4 °C | 24800 nM | – | – | – | – | –
11 | Cc1ccc2nc3ccccc3c(NCCCN(C)CCCNc3c4ccccc4nc4ccc(C)cc34)c2c1 | 190 nM | 1160 nM | 6900 nM | 490 nM | 2040 nM | 230 nM | 12.1 °C | 8910 nM | 6.2 °C | 1950 nM | 10700 nM | 370 nM | 6.4 °C | 16400 nM | – | – | – | – | –
12 | Cc1ccc2nc3ccccc3c(NCCCCCNc3c4ccccc4nc4ccc(C)cc34)c2c1 | 3670 nM | 830 nM | 16300 nM | 2520 nM | 1420 nM | 1830 nM | 11.4 °C | 26100 nM | 1.9 °C | 1680 nM | 14500 nM | 1650 nM | 0.2 °C | – | – | – | – | – | –
13 | Cc1ccc2nc3ccccc3c(NCCCCCCNc3c4ccccc4nc4ccc(C)cc34)c2c1 | – | – | 14300 nM | – | – | – | 10 °C | – | 1.7 °C | – | 25100 nM | – | 1.2 °C | – | – | – | – | – | –
14 | Cc1ccc2nc3ccc(C)cc3c(NCCCN(C)CCCNc3c4cc(C)ccc4nc4ccc(C)cc34)c2c1 | 270 nM | 520 nM | 5500 nM | 370 nM | 440 nM | 130 nM | 15.6 °C | 13900 nM | 3.8 °C | 2470 nM | 10500 nM | 850 nM | 4.5 °C | 22200 nM | – | – | – | – | –
15 | Cc1ccc2nc3ccccc3c(NCCOCCOCCNc3c4ccccc4nc4ccc(C)cc34)c2c1 | 2140 nM | 810 nM | 5100 nM | 2770 nM | 2160 nM | 1880 nM | 14.3 °C | 21600 nM | 3 °C | 860 nM | 13000 nM | 320 nM | 0.1 °C | 33200 nM | Active | – | – | – | –
16 | Cc1ccc2nc3ccc(C)cc3c(NCCCCCCCNc3c4cc(C)ccc4nc4ccc(C)cc34)c2c1 | – | – | 6100 nM | – | – | – | 15.7 °C | 8800 nM | 1.8 °C | – | – | – | 1.4 °C | 10700 nM | – | – | – | – | –
17 | Cc1ccc2nc3ccccc3c(NCCCCNc3c4ccccc4nc4ccc(C)cc34)c2c1 | 3290 nM | 320 nM | 1600 nM | 2440 nM | 790 nM | 920 nM | 13.9 °C | – | 2 °C | 910 nM | – | 1360 nM | 0.4 °C | – | – | – | – | – | –
18 | Cc1ccc2nc3ccc(C)cc3c(NCCCCCNc3c4cc(C)ccc4nc4ccc(C)cc34)c2c1 | 2810 nM | 720 nM | 7300 nM | 1660 nM | 1330 nM | 510 nM | 11 °C | 23700 nM | 2.7 °C | 950 nM | – | 660 nM | 1 °C | 33600 nM | – | – | – | – | –
19 | c1ccc2c(NCCCNc3c4ccccc4nc4ccccc34)c3ccccc3nc2c1 | 5560 nM | 1730 nM | 4300 nM | 3060 nM | 1600 nM | 2050 nM | 14 °C | 13700 nM | 2.2 °C | 3510 nM | – | 2620 nM | 1.3 °C | 10100 nM | – | – | – | – | –
20 | c1ccc2c(NCCCNCCNCCCNc3c4ccccc4nc4ccccc34)c3ccccc3nc2c1 | 190 nM | 280 nM | 13800 nM | 2000 nM | 380 nM | 430 nM | 12.5 °C | – | 9.8 °C | 690 nM | 3800 nM | 270 nM | 11.8 °C | 6000 nM | – | Active | Active | Active | –
